Here are results for one compound from ChEMBL document CHEMBL3621164, “Discovery of Triazole CYP11B2 Inhibitors with in Vivo Activity in Rhesus Monkeys” (ACS Med Chem Lett, 2015).

Series [1] is described as follows: Intrinsic clearance in Sprague-Dawley rat liver microsomes by LC/MS method. Type of series: ADME. The settings on record: read-out: CLH. In general terms: Microsomes from liver hold many membrane-bound enzymes, among them those of drug oxidation.
A further series concerns the target T1, Aromatase (Homo sapiens, UniProt P11511).
T1 sequence (P11511 whole entry): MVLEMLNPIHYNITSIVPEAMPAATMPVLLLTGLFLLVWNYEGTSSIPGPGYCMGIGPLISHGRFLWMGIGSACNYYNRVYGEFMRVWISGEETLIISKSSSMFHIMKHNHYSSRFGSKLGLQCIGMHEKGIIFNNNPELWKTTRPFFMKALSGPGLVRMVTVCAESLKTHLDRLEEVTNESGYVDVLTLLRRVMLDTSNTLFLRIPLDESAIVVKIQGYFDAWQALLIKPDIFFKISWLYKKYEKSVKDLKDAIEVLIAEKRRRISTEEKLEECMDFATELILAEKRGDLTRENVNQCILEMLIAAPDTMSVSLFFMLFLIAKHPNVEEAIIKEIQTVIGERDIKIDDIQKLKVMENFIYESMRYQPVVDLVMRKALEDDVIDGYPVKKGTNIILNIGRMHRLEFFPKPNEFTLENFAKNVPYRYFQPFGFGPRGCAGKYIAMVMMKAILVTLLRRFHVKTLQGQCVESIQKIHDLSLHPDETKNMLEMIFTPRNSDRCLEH
Put plainly: Inhibition of human CYP19.

Series [2] can be described thus: Half life in Sprague-Dawley rat at 2 mg/kg, po administered through gavage by LC/MS/MS method. Type of series: ADME, organism-based. The note with it: in vivo.
A further series has as its target Cytochrome P450 3A4 (Homo sapiens, UniProt P08684). In words: Inhibition of human CYP3A4. It is filed as ADME.
Series [3] can be described thus: Inhibition of rhesus monkey CYP11B1. On the set-up: species or system Macaca mulatta.
Series [4] concerns Plasma. In words: Free plasma concentration in rhesus monkey at 1 mg/kg, iv measured 90 mins post dose by LC/MS method. Type of series: ADME, organism-based, Macaca mulatta. The settings on record: in vivo, 1.5 h. An outline of the steps:
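Anesthetized rhesus monkeys dosed i.v.; plasma drug concentration measured 90 min postdose. Free (unbound) concentration calculated from total plasma level using the free fraction determined in rhesus plasma.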

In series [5] the test system is Rhesus monkey. In words: Dose normalized AUC in rhesus monkey at 2 mg/kg administered through gavage. It is filed as ADME, organism-based, Macaca mulatta. The note with it: in vivo, po.
For series [6], the system named is Rhesus monkey. Put plainly: Decrease in aldosterone level in iv dosed rhesus monkey plasma by LC/MS method. The note with it: Macaca mulatta. It is filed as functional, organism-based. An outline of the steps:
(§1)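 Plasma aldosterone and 11-deoxycortisol quantified by LC–MS at time points up to 180 min postdose; AUCs over that period calculated and compared with baseline.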

For series [7], the target named is T2, Cytochrome P450 11B2, mitochondrial (Homo sapiens, UniProt P19099).
T2 sequence (P19099 whole entry): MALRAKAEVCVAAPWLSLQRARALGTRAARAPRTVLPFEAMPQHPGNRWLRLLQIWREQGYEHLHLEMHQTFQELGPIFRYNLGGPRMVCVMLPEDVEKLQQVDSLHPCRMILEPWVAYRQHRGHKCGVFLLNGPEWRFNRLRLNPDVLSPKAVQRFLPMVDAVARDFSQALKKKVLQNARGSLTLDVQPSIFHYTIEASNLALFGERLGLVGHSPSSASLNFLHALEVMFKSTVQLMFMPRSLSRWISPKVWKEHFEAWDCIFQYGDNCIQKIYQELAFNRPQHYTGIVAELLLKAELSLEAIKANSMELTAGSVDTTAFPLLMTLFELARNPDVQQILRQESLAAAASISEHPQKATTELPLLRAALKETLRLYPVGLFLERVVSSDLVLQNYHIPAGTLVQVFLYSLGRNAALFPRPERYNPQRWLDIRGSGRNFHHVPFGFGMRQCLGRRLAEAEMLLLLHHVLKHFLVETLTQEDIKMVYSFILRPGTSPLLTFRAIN
In words: Inhibition of human CYP11B2 expressed in V79 cells assessed as aldosterone level after 3 hrs by HTRF assay in presence of 125 nM 11-deoxycorticosterone. It is filed as cell-based.

A short description of series [8]: Oral bioavailability in Sprague-Dawley rat at 2 mg/kg administered through gavage. It is filed as ADME, organism-based. The note with it: in vivo.
Series [9] can be described thus: Oral bioavailability in rhesus monkey at 2 mg/kg administered through gavage. The note with it: in vivo. Type of series: ADME, organism-based, Macaca mulatta.
Series [10] concerns the target T3, Steroid 17-alpha-hydroxylase/17,20 lyase (Homo sapiens, UniProt P05093).
T3 sequence (P05093 whole entry): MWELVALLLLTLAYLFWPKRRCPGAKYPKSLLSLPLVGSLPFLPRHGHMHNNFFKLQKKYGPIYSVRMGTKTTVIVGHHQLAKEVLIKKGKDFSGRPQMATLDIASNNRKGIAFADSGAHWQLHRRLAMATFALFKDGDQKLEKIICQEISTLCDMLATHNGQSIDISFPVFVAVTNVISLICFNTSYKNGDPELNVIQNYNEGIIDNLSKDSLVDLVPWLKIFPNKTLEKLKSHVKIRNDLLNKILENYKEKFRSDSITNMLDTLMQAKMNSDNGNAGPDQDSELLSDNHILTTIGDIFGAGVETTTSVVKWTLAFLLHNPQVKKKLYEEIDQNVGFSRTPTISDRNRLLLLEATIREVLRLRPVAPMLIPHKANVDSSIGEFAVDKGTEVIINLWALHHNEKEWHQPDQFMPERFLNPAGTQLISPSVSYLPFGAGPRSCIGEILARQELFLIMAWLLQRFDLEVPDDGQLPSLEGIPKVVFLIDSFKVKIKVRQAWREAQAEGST
In words: Inhibition of human CYP17 expressed in COS7 cells assessed as DHEA level after 3 hrs by EIA assay in presence of 360 nM 17-hydroxypregnenolone. Type of series: cell-based, COS-7.

For series [11], the target named is T4, Cytochrome P450 11B2, mitochondrial (Rattus norvegicus, UniProt P30099).
T4 sequence (P30099 whole entry): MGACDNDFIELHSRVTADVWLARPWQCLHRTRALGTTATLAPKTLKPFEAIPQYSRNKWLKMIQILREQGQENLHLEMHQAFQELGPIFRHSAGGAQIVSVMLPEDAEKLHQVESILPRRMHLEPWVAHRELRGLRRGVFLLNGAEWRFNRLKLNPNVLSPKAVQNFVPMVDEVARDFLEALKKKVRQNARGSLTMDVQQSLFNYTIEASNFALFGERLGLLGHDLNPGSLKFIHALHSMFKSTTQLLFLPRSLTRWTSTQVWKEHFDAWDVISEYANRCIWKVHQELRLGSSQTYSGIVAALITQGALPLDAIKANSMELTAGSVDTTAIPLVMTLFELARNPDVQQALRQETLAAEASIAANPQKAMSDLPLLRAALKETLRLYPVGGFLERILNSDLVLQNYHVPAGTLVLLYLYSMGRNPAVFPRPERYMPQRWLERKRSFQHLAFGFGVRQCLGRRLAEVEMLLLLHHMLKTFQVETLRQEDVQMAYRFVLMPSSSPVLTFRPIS
In words: Inhibition of rat CYP11B2 expressed in V79 cells assessed as aldosterone level after 3 hrs by HTRF assay in presence of 500 nM 11-deoxycorticosterone. The settings on record: v79, 3 h. It is filed as cell-based.

For another series, the species on record is Homo sapiens. Put plainly: Selectivity index, ratio IC50 for human CYP11B1 to IC50 for human CYP11B2. Put shortly:
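Ratio of human CYP11B1 IC50 to human CYP11B2 IC50; each IC50 calculated from n ≥ 2 determinations.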

In series [12] the test system is Plasma. In words: Fraction unbound in iv dosed rhesus monkey plasma measured 90 mins post dose by LC/MS method. The note with it: in vivo, 1.5 h. Type of series: ADME, organism-based, Macaca mulatta.
In series [13] the test system is Rhesus monkey. In words: Decrease in aldosterone level in rhesus monkey plasma at 1 mg/kg, iv by LC/MS method. Type of series: functional. The settings on record: Macaca mulatta. Put shortly: as §1

Chain of Cytochrome P450 3A4 (P08684 whole entry): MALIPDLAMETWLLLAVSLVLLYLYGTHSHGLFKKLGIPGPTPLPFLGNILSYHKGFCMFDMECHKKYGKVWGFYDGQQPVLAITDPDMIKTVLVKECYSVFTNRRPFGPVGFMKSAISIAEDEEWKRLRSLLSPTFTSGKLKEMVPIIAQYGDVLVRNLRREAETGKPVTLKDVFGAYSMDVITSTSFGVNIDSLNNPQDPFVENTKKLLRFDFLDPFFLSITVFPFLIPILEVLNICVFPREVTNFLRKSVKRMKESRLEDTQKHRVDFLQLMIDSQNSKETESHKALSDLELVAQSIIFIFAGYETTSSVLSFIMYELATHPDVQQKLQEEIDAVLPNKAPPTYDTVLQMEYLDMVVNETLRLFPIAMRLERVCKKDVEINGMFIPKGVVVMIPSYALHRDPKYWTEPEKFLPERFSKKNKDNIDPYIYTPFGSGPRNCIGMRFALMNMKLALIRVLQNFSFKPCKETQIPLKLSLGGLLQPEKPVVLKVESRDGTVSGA

On to `Cc1nnc2n1-c1ccc(-c3cncc([C@](C)(O)C(F)(F)F)c3)cc1CC2`, for which the CLint scaled in [1] is less than 20 mL/min/kg. For the same compound, the IC50 is more than 30 µM at Aromatase; more than 50 µM on Cytochrome P450 3A4; 3.48 µM in [3]; 64 nM in series [7]; more than 10 µM in series [10]. In addition, the half-life in [2] was 72 min. Further, the “Cp(f)” value with Plasma [4] stood at 279 nM. The compound also returned an AUC with Rhesus monkey [5] of 16.26 µM·kg·h/mg. In the series with Rhesus monkey [6], the inhibition result was “Dose-dependent effect”. Besides, the bioavailability amounted to 87% in series [8] and 100% in [9]. In addition, in series [11], the “inhibition (INH)” value is listed as “Active”. Besides, in the series filed under Homo sapiens, the Ratio IC50 was 69. In the series with Plasma [12], this compound yielded a Fu of 31%. The compound also showed an inhibition in vivo at 1 mg/kg with Rhesus monkey [13] of 98%.

The term IC50 denotes the concentration that gives 50% inhibition. As a reminder, the half-life is the time in which the quantity being followed falls by half. One may read the bioavailability as the share of a dose that reaches the circulation, judged against a reference dose that is usually intravenous. For orientation: inhibition in vivo means the relative decrease from the control value, in per cent.
